{"source": "paper PMC11062432", "about": "(The Plant Cell, 2023)", "key": {"[1]": {"tested_on": "root growth", "conditions": "overexpression or application of the peptide; ref Matos et al. 2008; Li et al. 2022; cited from earlier work"}, "[2]": {"tested_on": "plasma membrane H^+-ATPase2", "conditions": "roots; ref Haruta et al. 2014; cited from earlier work"}, "[3]": {"tested_on": "ANX1", "assay": "Pull-down assay, ANX1 ectodomain", "type": "binding, Arabidopsis thaliana", "conditions": "Flag-tagged ectodomain, His-tagged ZmRALFs", "procedure,_shortened": "(§1)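 FLAG-tagged Arabidopsis receptor ectodomains (from earlier work) were mixed with maize RALF mature peptides. The peptides were TrxA-His fusions expressed in E. coli BL21 (1 mm IPTG, 30 °C, 3–4 h), Ni-NTA-purified and desalted. The mix sat in 20 mm Tris pH 7.5, 1% CA630, rotating at 4 °C for 2 h. Ni-NTA beads were then added for 2 h more, followed by 5 washes. Read-out: SDS-PAGE and Western blot, anti-His and anti-FLAG.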"}, "[4]": {"tested_on": "ANX2", "assay": "Pull-down assay, ANX2 ectodomain", "type": "binding, Arabidopsis thaliana", "conditions": "Flag-tagged ectodomain, His-tagged ZmRALFs", "procedure,_shortened": "as §1"}, "[5]": {"tested_on": "BUPS1", "assay": "Pull-down assay, BUPS1 ectodomain", "type": "binding, Arabidopsis thaliana", "conditions": "Flag-tagged ectodomain, His-tagged ZmRALFs", "procedure,_shortened": "as §1"}, "[6]": {"tested_on": "BUPS2", "assay": "Pull-down assay, BUPS2 ectodomain", "type": "binding, Arabidopsis thaliana", "conditions": "Flag-tagged ectodomain, His-tagged ZmRALFs", "procedure,_shortened": "as §1"}, "[7]": {"tested_on": "CrRLK1Ls", "assay": "Interaction of RALFs with CrRLK1Ls, overall", "type": "binding", "conditions": "discussion summary"}, "[8]": {"tested_on": "ZmLLG1", "assay": "Pull-down assay, ZmLLG1", "type": "binding, Zea mays", "conditions": "MBP-tagged LLG, His-tagged RALFs", "procedure,_shortened": "(§2)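 MBP-tagged maize partners were expressed in E. coli BL21 (0.1–0.5 mm IPTG, 30 °C, 3–4 h), amylose-purified, eluted with maltose and desalted. Partners: LLGs without signal peptide, PEX2 N-terminal LRR domain, PEX4. Each was incubated with His-tagged maize RALFs in 20 mm Tris pH 7.5, 1% CA630 at 4 °C for 2 h, then Ni-NTA pull-down for 2 h and 5 washes. Read-out: SDS-PAGE and Western blot, anti-His and anti-MBP.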"}, "[9]": {"tested_on": "ZmLLG2", "assay": "Pull-down assay, ZmLLG2", "type": "binding, Zea mays", "conditions": "MBP-tagged LLG, His-tagged RALFs", "procedure,_shortened": "as §2"}, "[10]": {"tested_on": "ZmPEX2", "assay": "Pull-down assay, LRR domain of ZmPEX2", "type": "binding, Zea mays", "conditions": "MBP-tagged N-terminal LRR domain of ZmPEX2, ZmRALFs", "procedure,_shortened": "as §2"}, "[11]": {"tested_on": "ZmPEX4", "assay": "Pull-down assay, full-length ZmPEX4", "type": "binding, Zea mays", "conditions": "MBP-tagged full-length ZmPEX4, ZmRALFs", "procedure,_shortened": "as §2"}, "[12]": {"molecular_target": "6xHis-ZmRALF3 (predicted mature peptide, pET53-DEST, refolded) (maize (Zea mays))", "assay": "MST"}, "[13]": {"molecular_target": "6xHis-ZmRALF1 (predicted mature peptide, pET53-DEST, refolded) (maize (Zea mays))", "assay": "MST"}, "[14]": {"molecular_target": "6xHis-ZmRALF2 (predicted mature peptide, pET53-DEST, refolded) (maize (Zea mays))", "assay": "MST"}}, "note": "Bridge positions count the residues as written; N and C are the ends. Ends that are not written are not given here."}
{"substance": "AtRALF1: Clade IA Arabidopsis RALF (ATTKYISYQSLKRNSVPCSRRGASYYNCQNGAQANPYSRGCSKIARCRS; not fully specified; ends and bridges not checked; UniProt Q9SRY3 72-120, looked up)", "values": [{"measurement": "effect on root growth", "setting": "[1]", "result": "inhibited rapid root growth"}, {"measurement": "effect on H^+-ATPase2 via FER", "setting": "[2]", "result": "inhibition of plasma membrane H^+-ATPase2 explaining extracellular alkalinization"}]}
{"substance": "MARLALVAAVVLCLLLATGPQGAISAEGMVSFDNLISCKVLGNCDKNLGPEASRPGKPANDYTRGCNPITGCRG (disulfide (positions not given here)) [ZmRALF1]", "values": [{"measurement": "interaction in pull-down", "setting": "[3]", "result": "did not interact with Arabidopsis CrRLK1Ls"}, {"measurement": "interaction in pull-down", "setting": "[4]", "result": "did not interact with Arabidopsis CrRLK1Ls"}, {"measurement": "interaction in pull-down", "setting": "[5]", "result": "did not interact with Arabidopsis CrRLK1Ls"}, {"measurement": "interaction in pull-down", "setting": "[6]", "result": "very weak interaction"}, {"measurement": "interaction with CrRLK1Ls in words", "setting": "[7]", "result": "very low (almost unspecific) binding"}]}
{"substance": "MARLGAGAVLALLVAVAAVAAFLAVPASAKSGELSAMGLLAAKGGSGAGPQKCSGAVGECDVDEAEELGLSGGGLGSDDAVRRTLAQRKPTNRYISYAALRADQVPCNKRGRSYYSNCEAQKAANPYRRGCSAITRCARNMN (disulfide (positions not given here)) [ZmRALF2]", "values": [{"measurement": "interaction in pull-down", "setting": "[3]", "result": "interacted more strongly with ANX1/2 and BUPS1/2 compared with ZmRALF3"}, {"measurement": "interaction in pull-down", "setting": "[4]", "result": "interacted more strongly with ANX1/2 and BUPS1/2 compared with ZmRALF3"}, {"measurement": "interaction in pull-down", "setting": "[5]", "result": "interacted more strongly with ANX1/2 and BUPS1/2 compared with ZmRALF3"}, {"measurement": "interaction in pull-down", "setting": "[6]", "result": "interacted more strongly with ANX1/2 and BUPS1/2 compared with ZmRALF3"}, {"measurement": "interaction in pull-down", "setting": "[8]", "result": "interacted with ZmLLG1/2"}, {"measurement": "interaction in pull-down", "setting": "[9]", "result": "interacted with ZmLLG1/2"}, {"measurement": "interaction in pull-down", "setting": "[10]", "result": "interacted with both ZmPEX proteins"}, {"measurement": "interaction in pull-down", "setting": "[11]", "result": "interacted with both ZmPEX proteins"}]}
{"substance": "MARLGAGAVLTLLLAVAAAAAFLAVPASAKVGDLSAVEFVAARGSSIPGQRSSKCSGAVGECGVDEEEELGLSGGGGIGAGDALRRTLAQRKPTNRYISYAALRADQVPCNKRGRSYYTNCAAQTAANPYRRGCSAITRCARSMN (disulfide (positions not given here)) [ZmRALF3]", "values": [{"measurement": "interaction in pull-down", "setting": "[8]", "result": "interacted with ZmLLG1/2"}, {"measurement": "interaction in pull-down", "setting": "[9]", "result": "interacted with ZmLLG1/2"}, {"measurement": "interaction in pull-down", "setting": "[10]", "result": "interacted with both ZmPEX proteins"}, {"measurement": "interaction in pull-down", "setting": "[11]", "result": "interacted with both ZmPEX proteins"}]}
{"substance": "MBP-tagged ectodomain of ZmFERL1 (domain or fragment)", "values": [{"measurement": "Kd", "setting": "[12]", "result": 1730, "unit": "nM"}]}
{"substance": "MGEAKLNNVTVLLVALLLLSSGVQDAAAMPGTLNYDAIVADEPNGKNKDLYRPVANANKYTRGCEPIERCRGAR (disulfide 64-70 (inferred)) [ZmRALF5]", "values": [{"measurement": "interaction in pull-down", "setting": "[3]", "result": "did not interact with Arabidopsis CrRLK1Ls"}, {"measurement": "interaction in pull-down", "setting": "[4]", "result": "did not interact with Arabidopsis CrRLK1Ls"}, {"measurement": "interaction in pull-down", "setting": "[5]", "result": "did not interact with Arabidopsis CrRLK1Ls"}]}
{"substance": "ZmFERL7 ectodomain as used in MST (tag not told: MBP or GST construct) (domain or fragment)", "values": [{"measurement": "Kd", "setting": "[13]", "result": 3530, "unit": "nM"}, {"measurement": "Kd", "setting": "[14]", "result": 615, "unit": "nM"}]}
{"substance": "ZmFERL9 ectodomain as used in MST (tag not told: MBP or GST construct) (domain or fragment)", "values": [{"measurement": "Kd", "setting": "[13]", "result": 1900, "unit": "nM"}, {"measurement": "Kd", "setting": "[14]", "result": 545, "unit": "nM"}]}
